From the RNAGym collection of RNA variant scans (doi:10.1126/science.aae0568)
This sample holds only a part of the variants without activity.

B1: tRNA (parent)
chain: GUUCCGUUGGCGUAAUGGUAACGCGUCUCCCUCCUAAGGAGAAGACUGCGGGUUCGAGUCCCGUACGGAACG

Variants of: B1
Assay: yeast fitness relative to wild type (ratio to wild type); higher = fitter; tRNA-Arg(CCU), competitive growth, 37 C, YPD
Summary of the method: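 Amplicons of the tRNA-Arg(CCU) gene were sequenced, 100-nucleotide paired-end, from the start population and from each end population of a pooled yeast competition. The competition, in six parallel replicates, lasted 24 hours in YPD at 37°C. Fitness relative to wild type was calculated from changes in genotype frequencies. Genotypes had to have ≥ 100 starting reads, and estimates < 0.5 were set to 0.5.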

Point of comparison: GUUCCGUUGGCGUAAUGGUAACGCGUCUCCCUCCUACAGAGAAGACUGCGGGUUCGAGUCCCGUAUGGAACG [A37C G38A C66U], yeast fitness 0.587. Against it:
- GUUCCGUUGGCGUAAUGGUAACGCGUCUCCCUCCUACGGAGAACACUGCGGCUUCGAAUCCCGUACGGAACG [A37C G44C G52C G58A] — lower, ≤ 0.5
- GUUCCGUUGGCGUAAUGGUAACGCGUCUCCCUCCUACGGAGAAGACUGCGGGUUCGAGUCCAGUACGGAACG [A37C C62A] — higher, 0.874
- GUUCCGUUGGCGUAAUGGUAACGCGUCUCCCUCCUACGGAGAAGACUGUGGGUUAGAGUACCGUACGGAACG [A37C C49U C55A C60A] — lower, ≤ 0.5
- GUUCCGUUGGCGUAAUGGUAACGCGUCUCCCUCCUAGGGUGAAGACUGCGGGUUCGAGUCCCGUGCGGAACG [A37G A40U A65G] — lower, 0.571
- GUUCCGUUGGCGUAAUGGUAACGCGUCUCCCUCCUACGGAGAAGACUGCGAGCUCGAGUCCAGUACGGAACG [A37C G51A U53C C62A] — lower, ≤ 0.5
- GUUCCGUUGGCGUAAUGGUAACGCGUCUCCCUCCUACGGAGAAGACUGCGGGUUCGAGUCCCGUAAGGAACG [A37C C66A] — higher, 0.659
- GUUCCGUUGGCGUAAUGGUAACGCGUCUCCCUCCUACGGAGAAGACUGCGAGUUCGAGUCCCGUACGGAACG [A37C G51A] — higher, 0.605
- GUUCCGUUGGCGUAAUGGUAACGCGUCUCCCUCCUAGGGGGAAGACUGUGGGUUCGAGUCCCGUACGGAACG [A37G A40G C49U] — lower, 0.501
- GUUCCGUUGGCGUAAUGGUAACGCGUCUCCCUCCUACGAAGAAGACUGCGGGUUCGAGUGCCGUAAGGAACG [A37C G39A C60G C66A] — lower, ≤ 0.5
- GUUCCGUUGGCGUAAUGGUAACGCGUCUCCCUCCUACGGAGAAGACUGCGGGUUCGAGUUCCGUACAGAACG [A37C C60U G67A] — lower, 0.522
- GUUCCGUUGGCGUAAUGGUAACGCGUCUCCCUCCUACGGAGAAGACUGGGGGUUCGAGUCCCGUACGGACCG [A37C C49G A70C] — lower, ≤ 0.5
- GUUCCGUUGGCGUAAUGGUAACGCGUCUCCCUCCUACGGAGAAGACUGCGGGUUCGAGUCCCGAACGGAACG [A37C U64A] — higher, 0.729
- GUUCCGUUGGCGUAAUGGUAACGCGUCUCCCUCCUACGCAGAAGACUGCGGGUUCGAGUCCCGUACGGAACG [A37C G39C] — lower, 0.534
- GUUCCGUUGGCGUAAUGGUAACGCGUCUCCCUCCUACGGAGAAGACUGCGGAAUCGAGUCCCGUACGGAACG [A37C G52A U53A] — lower, 0.566
- GUUCCGUUGGCGUAAUGGUAACGCGUCUCCCUCCUAGGGAGCAGACUGCGGGUUCGAGUCCCGUACGGAACG [A37G A42C] — higher, 0.806
- GUUCCGUUGGCGUAAUGGUAACGCGUCUCCCUCCUACGGAGAAGACUGCGGGUUCGAGUCCCGUACGCAACG [A37C G68C] — higher, 0.764
- GUUCCGUUGGCGUAAUGGUAACGCGUCUCCCUCCUACGGAGAAGACAGCGGGUUCGAAUCCCGUACGGAACG [A37C U47A G58A] — lower, ≤ 0.5
- GUUCCGUUGGCGUAAUGGUAACGCGUCUCCCUCCUACGGAGAAGACUGCGGGUUCGAGCCCCGUACGGAACG [A37C U59C] — higher, 0.699
- GUUCCGUUGGCGUAAUGGUAACGCGUCUCCCUCCUACGGAGAAGACUCCGGGUUCGAGUCCCGUACGGAACG [A37C G48C] — higher, 0.751
- GUUCCGUUGGCGUAAUGGUAACGCGUCUCCCUCCUACGGAGAAGACUACGGGUUCGAGUCCCGUACGGAACG [A37C G48A] — higher, 0.779
- GUUCCGUUGGCGUAAUGGUAACGCGUCUCCCUCCUACGGAGAAGACUGCGGGUUCGAGUCGCGUACGGAACG [A37C C61G] — lower, 0.584
- GUUCCGUUGGCGUAAUGGUAACGCGUCUCCCUCCUACGGAGAAGACUGCGGGUUCGAGUCUCGUACGGAACG [A37C C61U] — higher, 0.681
- GUUCCGUUGGCGUAAUGGUAACGCGUCUCCCUCCUACGGAGAAGACUGCGGGUUGGAGUCCCGUACGGCACG [A37C C55G A69C] — lower, ≤ 0.5
- GUUCCGUUGGCGUAAUGGUAACGCGUCUCCCUCCUACGGAGAAGACUGCGGGUUCAAGUCCCGUACGUAACG [A37C G56A G68U] — higher, 0.602
- GUUCCGUUGGCGUAAUGGUAACGCGUCUCCCUCCUACGGAGAAGACGGCGGGUUCGAGUCCCGUACGGAACG [A37C U47G] — lower, 0.573
- GUUCCGUUGGCGUAAUGGUAACGCGUCUCCCUCCUACGGAGAACACUGCGGGUUCGAGUCCCGUACGGAACG [A37C G44C] — higher, 0.758
- GUUCCGUUGGCGUAAUGGUAACGCGUCUCCCUCCUACGGAGAAGACUGCGGGUUAGAGUCCCGUCCGGAACG [A37C C55A A65C] — higher, 0.603
- GUUCCGUUGGCGUAAUGGUAACGCGUCUCCCUCCUACGGAGAAGACUGCGGGUUAGAGUGCCCUACGGAACG [A37C C55A C60G G63C] — lower, ≤ 0.5
- GUUCCGUUGGCGUAAUGGUAACGCGUCUCCCUCCUACGGAGAAGACCGCGAGUUCGAGUCCCGUACGGAACG [A37C U47C G51A] — lower, ≤ 0.5
- GUUCCGUUGGCGUAAUGGUAACGCGUCUCCCUCCUACGGAGAAGACUGCCGGUUCGAGUCCCGUACGGAACG [A37C G50C] — lower, 0.551
- GUUCCGUUGGCGUAAUGGUAACGCGUCUCCCUCCUACGGAGAAGACCGCGAGUUCGAGUCCCGUACAGAACG [A37C U47C G51A G67A] — lower, ≤ 0.5
- GUUCCGUUGGCGUAAUGGUAACGCGUCUCCCUCCUAGGGCGAAGACUGCGGGUUCGAGUCCCGUACGGAACG [A37G A40C] — higher, 0.685
- GUUCCGUUGGCGUAAUGGUAACGCGUCUCCCUCCUAGGGGGAAGACUGCGGGUUCGAGUCCCGUACGGAACG [A37G A40G] — higher, 0.912
- GUUCCGUUGGCGUAAUGGUAACGCGUCUCCCUCCUACGGAGAAGACUGCGGGUUGGAGUCCCGUACGGAACG [A37C C55G] — higher, 0.607
- GUUCCGUUGGCGUAAUGGUAACGCGUCUCCCUCCUACGGAGAAGACUGCGGGUUCGAGUUCCGUACGGACCG [A37C C60U A70C] — lower, 0.546
- GUUCCGUUGGCGUAAUGGUAACGCGUCUCCCUCCUACGGAGAAGACUGCGGGUUCGAGUCCCGUACUGAACG [A37C G67U] — higher, 0.828
- GUUCCGUUGGCGUAAUGGUAACGCGUCUCCCUCCUACGGAGAAGACUGCGGGUUCGAGUCCCCUACGGCACG [A37C G63C A69C] — lower, ≤ 0.5
